# An excerpt weighted towards active compounds, which were near 2% of everything screened.
# CRFBP-R2 block = antagonists of CRF-BP/CRF-R2 complex, primary screen, cell-based, HEK293, calcium dye fluorescence, uHTS; 0.59% of 350,000 active; AID 588475, 2011; CRF-induced calcium fluorescence; inhibition, % at 11.8 µM;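 active means inhibition of the ligand-induced calcium signal above about 50% at the single tested concentration, limit read from the data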
# CRFR2-BP ag = agonists of CRF-BP/CRF-R2 complex, primary screen, cell-based, HEK293, calcium dye fluorescence, uHTS | activation, % at 13.2 µM | calcium dye fluorescence (FLIPR); percent of saturating CRF peptide response | 0.46% of 350,000 active | CRF-binding protein / CRF receptor 2 complex (human);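 active means activation of at least 50%, plus an integration ratio under a set limit after plate pattern correction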;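 further: plate controls were neutral control wells without compound for no effect and CRF at EC100 for full effect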
# GPR7 antagonist = GPR7 receptor antagonists, primary screen, cell-based, fluorescence, single concentration; Neuropeptides B/W receptor type 1 (Homo sapiens), P48145; GPR7-expressing cells, fluorescence antagonist assay; inhibition, % at 4.4 µM; 1.1% of 290,000 active; in the data active means inhibition above about 16%, passing the limit was not always enough;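 further: cells stimulated with the agonist NPW; 0% = agonist with vehicle and 100% = vehicle without agonist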
# zfTRPN1 agonist = zebrafish TRPN1 channel agonists, primary screen, cell-based, HEK293, calcium fluorescence; transient receptor potential cation channel N1 (TRPN1/NompC), Danio rerio; HEK293 zebrafish TRPN1-YFP, Fluo-8 calcium fluorescence; 100% = response to 87 µM carbachol; activation, % at 3 µM; 0.18% of 220,000 active; AID 1424, 2008;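 active means activation above its plate's cutoff, the mean activation of test wells on that plate plus 3 SD, cut at about 19% in these data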;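 further: 0% = DMSO alone and 100% = 87 µM carbachol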
#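 Material: zebrafish TRPN1-YFP in HEK293 cells; Doses: single test compound dose, 3 µM nominal, 0.3% DMSO; Timing: dye loading 1 h at 37 °C, then 30 min room temperature; Technique: intracellular calcium fluorescence with Fluo-8; Benchmarks: high carbachol 87 µM, low DMSO alone.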
# TRPML3 ag = human TRPML3 channel agonists, primary screen, cell-based, HEK293 TRPML3-YFP, Fluo-8 calcium fluorescence, 3 µM | Mucolipin-3 (Homo sapiens), Q8TDD5 | 100% = the carbachol control signal | AID 1448, 2008 | activation, % at 3 µM | 0.29% of 220,000 active;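 active means activation above its plate's cutoff, the mean activation of the plate's test wells plus 3 SD, cut at about 12% in these data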;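 further: 0% = DMSO only wells and 100% = carbachol wells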
# Target sequence (Q8TDD5 whole entry, looked up): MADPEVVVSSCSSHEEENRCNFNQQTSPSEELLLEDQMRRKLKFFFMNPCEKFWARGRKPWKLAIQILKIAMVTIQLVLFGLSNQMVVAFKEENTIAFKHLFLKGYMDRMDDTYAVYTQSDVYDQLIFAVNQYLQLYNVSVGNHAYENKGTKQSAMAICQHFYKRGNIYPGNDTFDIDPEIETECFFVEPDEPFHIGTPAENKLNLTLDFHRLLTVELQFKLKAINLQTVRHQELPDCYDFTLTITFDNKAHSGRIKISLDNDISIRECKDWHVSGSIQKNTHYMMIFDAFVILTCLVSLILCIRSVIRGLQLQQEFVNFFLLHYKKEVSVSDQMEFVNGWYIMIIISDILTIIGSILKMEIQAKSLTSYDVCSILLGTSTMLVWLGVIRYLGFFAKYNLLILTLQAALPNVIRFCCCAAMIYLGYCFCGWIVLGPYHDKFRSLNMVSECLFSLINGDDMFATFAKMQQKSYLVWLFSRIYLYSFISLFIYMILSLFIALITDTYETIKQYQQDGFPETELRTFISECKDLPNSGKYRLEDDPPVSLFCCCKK
#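 Test system – HEK293 line with stable expression of human TRPML3-YFP channel · Control set – carbachol 87 µM final as high control (100%), DMSO as low control (0%) · Signal – Fluo-8 calcium dye fluorescence, ex 470-495, em 515-575 nm · Incubation – 1-h 37 °C dye load, 5-s basal, 120-s post-compound reads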
# Active calls of the source: *; x = not tested or not shown.
SMILES,CRFBP-R2 block,CRFR2-BP ag,GPR7 antagonist,zfTRPN1 agonist,TRPML3 ag
COc1ccc(OC)c(C(c2nnnn2C2CCCC2)N2CCN(c3ccc(F)cc3)CC2)c1 (configuration not stated),-3.8,-1.3,18.1*,-2.5,0.7
CCCOc1ccc(Br)cc1CSC(=N)N,-62.5,0.6,54.5*,1.8,2.3
Cc1ccc(CN2CCC(CNC(=O)Nc3ccccc3F)CC2)cc1,-45.0,5.7,-4.8,x,x
CCCC(=O)Nc1nnc(Sc2ccc(N(C)C)cc2)s1,69.0*,-1.3,8.3,0.5,-0.2
COc1ccccc1N1C(=O)C(Cl)=C(Nc2ccccc2O)C1=O,-124.5,84.0*,7.0,0.5,0.9
Cn1c(-c2c(N)n(-c3ccccc3)c3nc4ccccc4nc23)nc2ccccc21,-200.3,85.8*,-3.8,5.9,1.7
C#CCN(C[C@@H]1[C@@H](OC(=O)NCc2ccco2)[C@@H](OC(=O)NCc2ccco2)CN(C(=O)OC(C)C)N1C(=O)OC(C)C)S(=O)(=O)c1ccc(C)cc1,28.1,3.9,x,x,x
CC(C)(CSc1ncccn1)NS(=O)(=O)c1ccccc1,65.9*,0.0,-3.1,0.5,1.0
CC(C)C[C@H]1CN=C(Nc2ccccc2)N1CCC1CCCC1,-3.6,-0.8,23.9,x,x
Cc1cc(C(=O)CCC(=O)Nc2ccc(C(N)=O)cc2)c(C)s1,-4.3,0.4,x,x,x
Cc1cccc(-n2c(SCC(=O)N3CC(=O)Nc4ccccc43)nc3ccccc3c2=O)c1,-19.9,7.9,16.4,10.0,6.2
O=C1CSC(=S)N1/N=C/c1ccc(Cl)c([N+](=O)[O-])c1,x,x,2.0,-1.5,0.3
OC(CNCc1ccc(Cl)cc1)(c1ccccc1)c1ccc(F)cc1 (configuration not stated),-23.0,0.4,1.7,0.9,-1.4
CC(C)(C)c1ccc(C(=O)NC(=S)NNC(=O)COc2ccccc2)cc1,-63.9,95.7*,-19.8,x,x
CN(C)S(=O)(=O)c1ccc(C(=O)OCC(=O)c2ccc(OC(F)F)cc2OC(F)F)cc1,-4.2,1.5,18.4*,2.8,2.3
COc1ccc(CCNC(=O)C(=O)NCC2OCCN2C(=O)c2ccc(Cl)cc2)cc1 (configuration not stated),-9.0,-2.1,-16.4,x,x
CC1=C(C(=O)OC(C)C)C(c2cccs2)N2C(=O)C(C)SC2=N1 (configuration not stated),50.3*,0.9,-1.2,-1.7,-0.9
Cc1ccc(NC(=O)CCNC(=O)c2ccc(Br)cc2)cc1S(=O)(=O)N1CCCCCC1,-12.6,1.8,x,x,x
COc1ccccc1-n1c(=S)sc2c(=O)n(Cc3ccco3)c(SC)nc21,60.1*,2.8,-1.7,-0.8,0.3
Cc1ccc(S(=O)(=O)N2CCC[C@H]2C(=O)OCCN2C(=O)c3ccccc3C2=O)cc1,-2.9,0.5,x,x,x
c1ccc(NN=C(c2ccccc2)c2cccs2)cc1,-16.6,0.1,x,x,x
COc1cc(/C=C(\C#N)C(=O)Nc2ccc3c(c2)OCCO3)ccc1O,72.5*,11.0,3.5,3.5,0.4
CC1CCN(c2ccc3c(c2)S(=O)(=O)c2cccc(C(=O)NC4CC4)c2C3=O)CC1,-7.5,11.8,x,x,x
CCOC(=O)CC1CCCCN1C(=O)CCCn1nnnc1CN1CCC(C)CC1 (configuration not stated),2.5,1.9,-6.5,x,x
Cc1cc(OCC(=O)C(C)(C)C)c2c(C)c(C)c(=O)oc2c1,108.6*,-0.8,-8.4,-0.5,-1.7
SMILES,CRFBP-R2 block,CRFR2-BP ag,GPR7 antagonist,zfTRPN1 agonist,TRPML3 ag
c1ccc(CNc2ncnc3sc4c(c23)CCCC4)nc1,-5.2,-1.1,9.9,0.6,0.6
CCOC(=O)C1CCN(CC(=O)Nc2c(C(=O)OC)[nH]c3ccccc23)CC1,x,x,-2.8,1.5,1.2
N#C/C(=C(/O)COC(=O)COc1cccc(Br)c1)c1nc2ccccc2[nH]1,100.0*,4.4,-3.6,1.8,0.8
CCc1ccccc1N=Cc1c(C)c(C#N)c2[nH]c3ccccc3n2c1=O,-134.0,164.8*,x,x,x
O=C(NCCc1ccccc1)C(c1cccs1)N(C(=O)CCl)c1ccc(Cl)cc1 (configuration not stated),-41.1,6.4,22.5*,-1.0,-1.4
Fc1ccc(C2c3cccn3CCN2C(=S)Nc2cccc(F)c2)cc1 (configuration not stated),53.0*,6.2,5.6,2.0,0.8
COCCn1c(SCC(=O)Nc2cc(C)cc(C)c2)nc2ccccc2c1=O,-3.2,-3.4,-0.3,x,x
Cc1ccsc1C(=O)N1CCCC(N2CCN(c3cccc(Cl)c3)CC2)C1 (configuration not stated),0.3,-1.4,-4.5,x,x
CC1(C)Cc2ccccc2-c2c1c(=O)n(Cc1ccccc1)c1nnnn21,61.2*,-1.1,-10.4,0.0,1.3
O=C1C2=C(SCCS2)C(=O)N1CCCO,33.9,59.2*,1.6,0.0,1.3
CCn1c(SCc2cccc(F)c2)nnc1-c1ccncc1,4.5,0.2,12.8,x,x
COC(=O)CNC(=O)c1ccc(NS(=O)(=O)c2cc([N+](=O)[O-])ccc2Cl)cc1,1.0,0.2,-14.1,2.6,0.1
Cc1ccc(-c2noc(CN3CCC(C(N)=O)CC3)n2)cc1,-55.0,50.7*,-4.6,1.0,0.8
Cc1ccc(C(=O)NNC(=S)NC(=O)COc2ccccc2)cc1,-62.7,141.7*,-10.4,0.1,-0.2
CC(=O)Nc1ccc(OCC[n+]2cccc(C(N)=O)c2)cc1,60.9*,-0.1,-15.0,1.6,0.8
CC(C)(C)c1ccc(COC(=O)Nc2ccc(F)cc2)cc1,-17.7,0.2,-6.5,0.1,0.2
COc1ccc(C(=O)Nc2ccccc2C(=O)Nc2ccncc2)cc1,6.9,-3.3,-14.3,x,x
Cc1ccc(C(=O)NC(C(=O)OCc2cn3cc(Cl)ccc3n2)C(C)C)cc1 (configuration not stated),1.0,-0.5,x,x,x
CCOC(=O)c1cc([N+](=O)[O-])c([N+](=O)[O-])cc1NC(C)=O,51.5*,-3.4,-6.6,-1.0,0.0
COCCOC(=O)/C(=C/c1ccc(OC(=O)c2ccccc2)cc1)C(C)=O,-174.7,57.2*,-0.2,-1.0,0.3
COc1ccc(C2Nc3ccccc3C(=O)N2c2ccccc2)cc1CSc1ccccn1 (configuration not stated),57.8*,0.9,-0.3,-1.3,-0.7

# Screening data deposited in PubChem by several laboratories.
